# Measured values as given in ChEMBL document CHEMBL1142927, “Novel 3-iodo-8-ethoxypyrazolo[5,1-c][1,2,4]benzotriazine 5-oxide as promising lead for design of alpha5-inverse agonist useful tools for therapy of mnemonic damage” (Bioorg Med Chem, 2007).
# Active and inactive are the calls of the source. The rule behind the calls is not given here.
# Assays:
# [1] = Displacement of [3H]flumazenil from bovine brain cortex GABAA/Bz receptor; design: species or system Bos taurus
# In short: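 Bovine cerebral cortex membranes in 50 mM Tris-citrate pH 7.4, [3H]Ro 15-1788 (70.8 Ci/mmol) as radioligand. […] At least six concentrations used, curve-fitted, Ki by Cheng–Prusoff; means ± SEM of five determinations in triplicate.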
# [2] = system: Mus musculus; experiment: Anticonvulsant activity against pentylenetetrazole-induced seizure in CD1 Albino mouse at 10 mg/kg, po; assay type: functional
# In short: (§1)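 Male CD-1 mice (22–24 g) dosed po in 1% carboxymethylcellulose (10 ml/kg); PTZ 90 mg/kg sc given 30 min later. Occurrence of clonic generalized convulsions noted over 30 min and expressed as percent of animals protected; latency (s) also recorded. Means ± SEM; ANOVA with Scheffe post-hoc test, Student's two-tailed t-test for pairs of means.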
# [3] = system: Mus musculus; experiment: Effect on learning and memory performance in CD1 Albino mouse assessed as cognition enhancement at 10 mg/kg, po; assay type: functional, organism-based; design: dose 10 mg/kg
# In short: (§2)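 Passive avoidance test in male CD-1 mice dosed po 30 min before training, with retention tested 24 h later. Read-out was the difference in latency (s) to enter the dark compartment between training and retention. Means ± SEM of 9–10 mice; ANOVA with Fischer's test.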
# [4] = species on record: Mus musculus; experiment: Anxiogenic-like effect in CD1 Albino mouse assessed as decrease in time spent in light compartment in light-dark box test; assay type: functional, organism-based
# In short: (§3)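 Light/dark box test in male CD-1 mice dosed 30 min beforehand in 1% CMC vehicle. Number of transfers between compartments and time spent in the illuminated side counted over 5 min. Statistics by ANOVA with Fischer's test versus controls.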
# [5] = system: Mus musculus; experiment: Effect on learning and memory performance in CD1 Albino mouse assessed as cognition enhancement at 3 mg/kg, po; assay type: functional, organism-based; design: dose 3 mg/kg; in short: as §2
# [6] = system: Mus musculus; experiment: Anticonvulsant activity against pentylenetetrazole-induced seizure in CD1 Albino mouse assessed as latency at 3 mg/kg, po; assay type: functional; in short: as §1
# [7] = molecular target: GABA A receptor alpha-3/beta-2/gamma-2 (Rattus norvegicus, UniProt P18508+P20236+P63138); experiment: Displacement of [3H]Ro15-1788 from rat recombinant GABA alpha-3-beta-2-gamma-2 receptor expressed in HEK293 cells; assay type: cell-based
# In short: (§4)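 Crude membranes from clonal mammalian cells expressing recombinant subtypes, grown in MEM/EBSS with 10% FCS at 37 °C, 5% CO2. Membranes resuspended in 10 mM potassium phosphate pH 7.4 with 100 mM KCl. Ki from three independent experiments run in triplicate, means ± SEM.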
# [8] = system: Mus musculus; experiment: Effect on motor coordination in CD1 Albino mouse assessed as number of falls in 30 secs at 10 mg/kg, po […] by rotarod test relative to control; assay type: functional
# [9] = molecular target: GABA-A receptor alpha-5/beta-2/gamma-2 (Rattus norvegicus); experiment: Displacement of [3H]Ro-151788 from rat recombinant GABA alpha-5-beta-2-gamma-2 receptor expressed in HEK293 cells
# [10] = system: Mus musculus; experiment: Effect on motor coordination in CD1 Albino mouse assessed as number of falls in 30 secs at 30 mg/kg, po […] by rotarod test relative to control; assay type: functional
# [11] = system: Mus musculus; experiment: Anticonvulsant activity against pentylenetetrazole-induced seizure in CD1 Albino mouse at 3 mg/kg, po; assay type: functional; in short: as §1
# [12] = molecular target: GABA-A receptor; alpha-1/beta-2/gamma-2 (Rattus norvegicus, UniProt P18508+P62813+P63138); experiment: Displacement of [3H]Ro15-1788 from rat recombinant GABA alpha-1-beta-2-gamma-2 receptor expressed in HEK293 cells; assay type: cell-based; in short: as §4
# [13] = system: Mus musculus; experiment: Effect on motor coordination in CD1 Albino mouse assessed as number of falls in 30 secs at 3 mg/kg, po […] by rotarod test relative to control; assay type: functional
# [14] = system: Mus musculus; experiment: Decrease in ethanol-induced sleeping time in CD1 Albino mouse at 10 mg/kg, po relative to control; assay type: functional, organism-based; design: dose 10 mg/kg
# In short: (§5)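 Male CD-1 mice given drug po in 1% CMC, then ethanol 4 g/kg ip 30 min later. Sleep time taken as duration of loss of righting reflex, capped at 210 min. Means ± SEM of 5–16 mice; ANOVA with Fischer's test versus controls.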
# [15] = system: Mus musculus; experiment: Decrease in ethanol-induced sleeping time in CD1 Albino mouse at 3 mg/kg, po relative to control; assay type: functional, organism-based; design: dose 3 mg/kg; in short: as §5
# [16] = system: Mus musculus; experiment: Anxiogenic-like effect in CD1 Albino mouse assessed as decrease in number of transfers from one compartment to another at 10 mg/kg in light-dark box test; assay type: functional, organism-based; design: dose 10 mg/kg; in short: as §3
# [17] = system: Mus musculus; experiment: Anticonvulsant activity against pentylenetetrazole-induced seizure in CD1 Albino mouse at 30 mg/kg, po; assay type: functional; in short: as §1
# Chain of GABA A receptor alpha-3/beta-2/gamma-2 (P18508 whole entry): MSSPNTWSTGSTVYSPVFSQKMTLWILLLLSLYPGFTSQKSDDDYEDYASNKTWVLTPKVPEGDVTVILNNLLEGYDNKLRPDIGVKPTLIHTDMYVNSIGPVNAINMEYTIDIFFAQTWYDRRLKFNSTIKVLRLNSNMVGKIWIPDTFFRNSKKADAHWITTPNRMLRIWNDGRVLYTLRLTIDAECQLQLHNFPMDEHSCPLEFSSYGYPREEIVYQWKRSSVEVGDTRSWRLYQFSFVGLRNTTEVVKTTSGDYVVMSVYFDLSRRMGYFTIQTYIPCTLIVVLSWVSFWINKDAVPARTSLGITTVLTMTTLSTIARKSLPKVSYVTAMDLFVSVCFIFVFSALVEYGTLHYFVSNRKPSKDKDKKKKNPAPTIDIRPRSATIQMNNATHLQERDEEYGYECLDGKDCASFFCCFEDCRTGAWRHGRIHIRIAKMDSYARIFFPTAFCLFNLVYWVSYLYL
# Chain of GABA A receptor alpha-3/beta-2/gamma-2 (P20236 whole entry): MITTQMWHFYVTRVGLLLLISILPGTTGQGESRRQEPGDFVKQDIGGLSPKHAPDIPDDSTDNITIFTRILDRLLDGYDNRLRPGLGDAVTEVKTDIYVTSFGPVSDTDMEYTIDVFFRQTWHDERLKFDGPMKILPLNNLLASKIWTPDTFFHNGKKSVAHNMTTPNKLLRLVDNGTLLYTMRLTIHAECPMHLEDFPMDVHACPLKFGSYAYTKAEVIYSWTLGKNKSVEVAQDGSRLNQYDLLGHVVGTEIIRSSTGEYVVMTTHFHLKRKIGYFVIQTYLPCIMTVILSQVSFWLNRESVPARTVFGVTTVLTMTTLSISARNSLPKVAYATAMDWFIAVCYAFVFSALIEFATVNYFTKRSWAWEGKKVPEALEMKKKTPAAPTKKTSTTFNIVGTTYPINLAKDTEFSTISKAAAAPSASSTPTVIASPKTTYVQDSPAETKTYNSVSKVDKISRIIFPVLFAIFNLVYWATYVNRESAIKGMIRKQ
# Chain of GABA A receptor alpha-3/beta-2/gamma-2 (P63138 whole entry): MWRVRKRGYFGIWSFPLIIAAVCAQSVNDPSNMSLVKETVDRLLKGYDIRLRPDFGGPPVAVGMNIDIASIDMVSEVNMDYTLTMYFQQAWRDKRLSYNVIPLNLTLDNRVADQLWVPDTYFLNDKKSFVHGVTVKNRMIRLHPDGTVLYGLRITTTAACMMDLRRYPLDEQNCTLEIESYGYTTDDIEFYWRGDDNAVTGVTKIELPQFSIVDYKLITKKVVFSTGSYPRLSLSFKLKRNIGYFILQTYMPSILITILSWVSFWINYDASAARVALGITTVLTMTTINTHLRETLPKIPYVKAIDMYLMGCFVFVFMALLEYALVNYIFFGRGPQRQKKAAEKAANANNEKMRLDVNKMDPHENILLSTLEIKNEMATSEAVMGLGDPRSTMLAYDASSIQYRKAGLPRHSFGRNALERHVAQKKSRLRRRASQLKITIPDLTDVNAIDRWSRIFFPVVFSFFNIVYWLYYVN
# Chain of GABA-A receptor; alpha-1/beta-2/gamma-2 (P18508 whole entry): as the sequence (P18508 whole entry) above
# Chain of GABA-A receptor; alpha-1/beta-2/gamma-2 (P62813 whole entry): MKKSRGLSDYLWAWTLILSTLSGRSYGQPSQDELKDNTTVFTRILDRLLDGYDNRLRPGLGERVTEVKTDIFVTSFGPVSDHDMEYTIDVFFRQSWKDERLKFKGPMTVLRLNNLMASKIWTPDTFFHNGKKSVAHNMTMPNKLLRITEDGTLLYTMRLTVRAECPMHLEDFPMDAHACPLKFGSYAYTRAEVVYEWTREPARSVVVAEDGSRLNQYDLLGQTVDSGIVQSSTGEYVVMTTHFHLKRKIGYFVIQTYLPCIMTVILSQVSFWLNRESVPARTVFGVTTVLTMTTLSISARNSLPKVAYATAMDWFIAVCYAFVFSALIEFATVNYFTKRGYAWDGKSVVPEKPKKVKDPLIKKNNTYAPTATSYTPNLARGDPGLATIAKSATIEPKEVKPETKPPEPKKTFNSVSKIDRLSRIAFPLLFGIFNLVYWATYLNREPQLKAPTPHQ
# Chain of GABA-A receptor; alpha-1/beta-2/gamma-2 (P63138 whole entry): as the sequence (P63138 whole entry) above
smiles,measurement,setting,value
[O-][n+]1nc2c(Cl)cnn2c2cc(I)ccc21,Ki,[1],0.202 µM
CCCCCOc1ccc2c(c1)n1ncc(I)c1n[n+]2[O-],Ki,[1],0.0065 µM
Cc1ccc2c(c1)n1ncc(Cl)c1n[n+]2[O-],Ki,[1],0.196 µM
[O-][n+]1nc2c(I)cnn2c2cc(O)ccc21,Ki,[1],1.7 µM
COCCOc1ccc2c(c1)n1ncc(I)c1n[n+]2[O-],Ki,[1],0.037 µM
[O-][n+]1nc2c(I)cnn2c2cc(OCCCl)ccc21,Ki,[1],0.062 µM
[O-][n+]1nc2c(Br)cnn2c2cc(I)ccc21,Ki,[1],0.081 µM
CCOc1ccc2c(c1)n1ncc(Cl)c1n[n+]2[O-],Ki,[1],0.16 µM
[O-][n+]1nc2c(Cl)cnn2c2cc(Br)ccc21,Ki,[1],0.332 µM
[O-][n+]1nc2c(Br)cnn2c2cc(Br)ccc21,Ki,[1],0.073 µM
CN(C)CCOc1ccc2c(c1)n1ncc(I)c1n[n+]2[O-],Ki,[1],0.233 µM
[O-][n+]1nc2c(Br)cnn2c2cc(Cl)ccc21,Ki,[1],0.12 µM
CSc1ccc2c(c1)n1ncc(I)c1n[n+]2[O-],Ki,[1],0.0158 µM
[O-][n+]1nc2c(Cl)cnn2c2cc(Cl)ccc21,Ki,[1],0.374 µM
CCOc1ccc2n[n+]([O-])c3c(I)cnn3c2c1,Ki,[1],0.0017 µM
same,Activity,[2],12.5%
same,Activity,[3],Active
same,Activity,[4],Active
same,Activity,[5],Active
same,Activity,[6],293.4 s
same,Ki,[7],0.0123 µM
same,Activity,[8],0.4
same,Ki,[9],0.07 µM
same,Activity,[10],0.6
same,Activity,[11],0%
same,Ki,[12],0.0026 µM
[O-][n+]1nc2c(I)cnn2c2cc(OCC3CC3)ccc21,Ki,[1],0.0076 µM
Clc1ccc2nnc3c(I)cnn3c2c1,Ki,[1],0.0228 µM
CCOc1ccc2c(c1)n1ncc(Br)c1n[n+]2[O-],Ki,[1],0.0369 µM
CCCCOc1ccc2c(c1)n1ncc(I)c1n[n+]2[O-],Ki,[1],0.0054 µM
Cc1ccc2c(c1)n1ncc(Br)c1n[n+]2[O-],Ki,[1],0.0532 µM
[O-][n+]1nc2c(I)cnn2c2cc(I)ccc21,Ki,[1],0.014 µM
COc1ccc2c(c1)n1ncc(I)c1n[n+]2[O-],Ki,[1],0.0135 µM
CN1C(=O)CN=C(c2ccccc2)c2cc(Cl)ccc21 [DIAZEPAM],Ki,[1],0.01 µM
same,Activity,[13],1.2
same,Activity,[11],100%
Cc1ccc2c(c1)n1ncc(I)c1n[n+]2[O-],Ki,[1],0.012 µM
CC(C)Oc1ccc2c(c1)n1ncc(I)c1n[n+]2[O-],Ki,[1],0.042 µM
CCCOc1ccc2c(c1)n1ncc(I)c1n[n+]2[O-],Ki,[1],0.012 µM
CCOc1ccc2n[n+]([O-])c3c(Br)cnn3c2c1,Ki,[1],0.0156 µM
CCOc1ccc2c(c1)n1ncc(I)c1n[n+]2[O-],Ki,[1],0.0048 µM
same,Activity,[13],0.2
same,Activity,[14],Active
same,Activity,[15],Active
same,Activity,[16],Active
same,Activity,[17],0%
same,Activity,[2],0%
same,Activity,[3],Active
same,Activity,[4],Active
same,Activity,[5],Active
same,Ki,[7],0.034 µM
same,Activity,[8],0.2
same,Ki,[9],0.099 µM
same,Activity,[10],0.2
same,Activity,[11],10%
same,Ki,[12],0.0041 µM
[O-][n+]1nc2c(I)cnn2c2cc(Br)ccc21,Ki,[1],0.014 µM
CCOc1ccc2nnc3c(I)cnn3c2c1,Ki,[1],0.018 µM
same,Activity,[13],0.3
same,Activity,[17],0%
same,Activity,[2],0%
same,Activity,[6],237.7 s
same,Ki,[7],0.133 µM
same,Activity,[8],0.7
same,Ki,[9],0.095 µM
same,Activity,[11],0%
same,Ki,[12],0.0138 µM
C#CCOc1ccc2c(c1)n1ncc(I)c1n[n+]2[O-],Ki,[1],0.0008 µM
